Measured values from ChEMBL document CHEMBL1139016, “Synthesis and antiviral activity of 2'-deoxy-2'-fluoro-2'-C-methyl purine nucleosides as inhibitors of hepatitis C virus RNA replication” (Bioorg Med Chem Lett, 2006).

Legend:
Hepatitis C virus = assay: Antiviral activity against HCV replication; format: functional, organism-based, Hepacivirus hominis
Huh-7 = assay: Cytotoxicity against Huh7 cells by MTS assay; format: functional; conditions: Homo sapiens
Procedure, shortened: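 Cells exposed to compound for 96 h; viability read by MTS tetrazolium reduction (non-radioactive cell proliferation kit); CC50 taken as the 50% cytotoxic concentration.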

Row | Structure (SMILES) | EC90 (Hepatitis C virus) [µM] | CC50 (Huh-7) [µM]
1 | C[C@@]1(F)[C@H](O)[C@@H](CO)O[C@H]1n1cnc2c(Cl)nc(N)nc21 | 62.4 | > 100
2 | C[C@@]1(F)[C@H](O)[C@@H](CO)O[C@H]1n1cnc2c(O)nc(N)nc21 | 56 | > 100
3 | C[C@@]1(F)[C@H](O)[C@@H](CO)O[C@H]1n1cnc2c(N)ncnc21 | > 100 | > 100
4 | C[C@@]1(F)[C@H](O)[C@@H](CO)O[C@H]1n1cnc2c(Cl)ncnc21 | 88.2 | 27.1
5 | C[C@@]1(O)[C@H](O)[C@@H](CO)O[C@H]1n1cnc2c(N)ncnc21 | 1.4 | 15
6 | C[C@@]1(O)[C@H](O)[C@@H](CO)O[C@H]1n1cnc2c(=O)[nH]c(N)nc21 [2'-B-METHYL-GUANOSINE] | 10.8 | > 100
